Source: publication PMC9380703 (RSC Advances, 2022)

Columns and labels:
Format in all cases: cell-based
[1] = test system: A549 (non-small lung carcinoma) cells; assay: MTT cytotoxicity assay, A549 cells; settings: Homo sapiens, A549, 48 h, read-out: IC50 ± SD A549
Outline: (§1)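 Cells exposed to test compounds for 48 h; viability read by MTT. IC50 computed from triplicate experiments and reported as mean ± SD, with paclitaxel as positive control. BEAS-2B normal lung epithelial cells assayed alongside the cancer lines.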

[2] = test system: MCF-7 (breast cancer); assay: MTT cytotoxicity assay, MCF-7 cells; settings: Homo sapiens, MCF7, 48 h, read-out: IC50 ± SD MCF-7
Outline: as §1

[3] = test system: HeLa (human cervical cancer cells); assay: MTT cytotoxicity assay, HeLa cells; settings: 48 h, read-out: IC50 ± SD HeLa
Outline: as §1

[4] = test system: BEAS-2B (normal human lung epithelial cells); assay: MTT cytotoxicity assay, BEAS-2B normal cells; settings: 48 h, read-out: IC50 ± SD BEAS-2B
Outline: as §1

| SMILES | IC50 [1] | IC50 [2] | IC50 [3] | IC50 [4] |
| --- | --- | --- | --- | --- |
| C[C@]12CC[C@H](O)C[C@H]1CC[C@@H]1[C@@H]2C[C@@H](O)[C@]2(C)[C@@H](C3=CC(=O)OC3)CC[C@]12O [Compound 6, digoxigenin] | 1280 ± 230 nM | 1440 ± 10 nM | 770 ± 230 nM | 2580 ± 110 nM |
| CC(=O)O[C@H]1C[C@H](O[C@H]2[C@@H](O)C[C@H](O[C@H]3[C@@H](O)C[C@H](O[C@H]4CC[C@@]5(C)[C@H](CC[C@@H]6[C@@H]5C[C@@H](O)[C@]5(C)[C@@H](C7=CC(=O)OC7)CC[C@]65O)C4)O[C@@H]3C)O[C@@H]2C)O[C@H](C)[C@H]1O [Compound 8, acetyldigoxin] | 150 ± 10 nM | 190 ± 60 nM | 130 ± 7 nM | 250 ± 60 nM |
| CC(=O)O[C@H]1C[C@H](O[C@H]2[C@@H](O)C[C@H](O[C@H]3[C@@H](O)C[C@H](O[C@H]4CC[C@@]5(C)[C@H](CC[C@@H]6[C@@H]5C[C@@H](O)[C@]5(C)[C@@H](C7=CC(=O)OC7)CC[C@]65O)C4)O[C@@H]3C)O[C@@H]2C)O[C@H](C)[C@H]1O[C@@H]1O[C@H](CO)[C@@H](O)[C@H](O)[C@H]1O [Compound 9, lanatoside C] | 190 ± 30 nM | 240 ± 110 nM | 130 ± 13 nM | 370 ± 100 nM |
| CC(=O)O[C@H]1C(=O)[C@@]2(C)[C@H]([C@H](OC(=O)c3ccccc3)[C@]3(O)C[C@H](OC(=O)[C@H](O)[C@@H](NC(=O)c4ccccc4)c4ccccc4)C(C)=C1C3(C)C)[C@]1(OC(C)=O)CO[C@@H]1C[C@@H]2O [Paclitaxel, reference compound] | 60 ± 40 nM | 110 ± 50 nM | 20 ± 10 nM | 130 ± 30 nM |
